# MrgX1 ag: agonists of human MrgX1 receptor, primary screen, HEK293 cells, Fluo-4 calcium flux; 0.44% of 310,000 active; Fluo-4 calcium fluorescence, agonist mode; stronger effect = higher value; Mas-related G-protein coupled receptor member X1 (Homo sapiens), Q96LB2; AID 588627, 2011; B-score at 10 µM;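 active means calcium response B-score plate-corrected fluorescence ratio at least 3 library SD, with starting fluorescence B-score inside 5 SD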
# Target sequence (Q96LB2 whole entry, looked up): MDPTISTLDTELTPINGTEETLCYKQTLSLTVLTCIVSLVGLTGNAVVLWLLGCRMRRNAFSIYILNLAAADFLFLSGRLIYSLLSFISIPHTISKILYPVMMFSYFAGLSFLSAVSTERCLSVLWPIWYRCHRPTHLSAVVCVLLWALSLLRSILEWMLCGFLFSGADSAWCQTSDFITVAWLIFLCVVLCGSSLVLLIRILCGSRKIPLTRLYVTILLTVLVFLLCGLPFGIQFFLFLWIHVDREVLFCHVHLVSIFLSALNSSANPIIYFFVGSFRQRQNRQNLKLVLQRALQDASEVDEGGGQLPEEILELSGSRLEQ
#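 Material: MrgX1-expressing HEK293 cells / Dosing: compound as first of three additions / Incubation: overnight seeding, then 1 h dark dye loading / Signal: Fluo-4 NW calcium fluorescence / Evaluation: B-scored fluorescence response ratio / Benchmarks: positive and negative control wells on each plate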
# MrgX1 PAM: positive allosteric modulators of MrgX1, primary screen, HEK293 cells, Fluo-4 calcium flux | Mas-related G-protein coupled receptor member X1 (Homo sapiens), Q96LB2 | FDSS; stronger effect = higher value | B-score at 10 µM | 0.63% of 310,000 active;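 active means plate-corrected calcium response at least 3 library SD above typical, normal starting fluorescence, not activating the receptor alone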;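 further: compound read alongside a low EC10 to EC30 dose of BAM8-22 agonist; peak minus trough fluorescence over baseline measured at the second addition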
# RGS4 act: RGS4 potentiators or activators, primary screen, cell-based, HEK293 M3R inducible RGS4, calcium flux; carbachol calcium flux Fluo4; stronger effect = lower value; B-score at 10 µM; 0.92% of 310,000 active; AID 463111, 2010;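 active means B-score of the integrated calcium signal more than 4 SD below the library mean, with starting fluorescence not abnormally high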;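 further: negative B-score means reduced calcium response which marks RGS4 activation or potentiation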
#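 Detection: kinetic calcium fluorescence imaging with Fluo4-AM dye, 2 µM / Material: HEK293 cells with stable M3R and inducible RGS4 / Schedule: recording 10 s baseline at 1 Hz, 100 s post-agonist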
# RGS4 inh: RGS4 inhibitors, primary screen, cell-based, HEK293 M3R inducible RGS4, calcium flux; 0.45% of 310,000 active; B-score at 10 µM; Fluo-4 calcium flux; stronger effect = higher value; triggered by carbachol at its EC20; AID 463165, 2010; Regulator of G-protein signaling 4 (Homo sapiens), P49798;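 active means B-score, a plate-corrected calcium signal, over three deviations above library mean, with baseline fluorescence within five deviations of library mean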;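 further: RGS4 expression induced by doxycycline in cells with stable M3 receptor; B-score is computed from the integrated fluorescence ratio over baseline after carbachol; higher B-score means a larger calcium signal and so more RGS4 inhibition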
# Target sequence (P49798 whole entry, looked up): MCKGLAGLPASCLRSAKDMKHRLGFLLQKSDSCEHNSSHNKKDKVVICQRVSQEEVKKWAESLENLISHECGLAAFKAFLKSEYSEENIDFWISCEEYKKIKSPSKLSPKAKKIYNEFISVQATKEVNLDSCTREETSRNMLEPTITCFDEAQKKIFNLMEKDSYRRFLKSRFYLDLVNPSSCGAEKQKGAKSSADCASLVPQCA
# MrgX1 antagonist: antagonists of human MrgX1 receptor, primary screen, HEK293 cells, Fluo-4 calcium flux; Mas-related G-protein coupled receptor member X1 (Homo sapiens), Q96LB2; BAM8-22 antagonism; stronger effect = lower value; B-score at 10 µM; 1.3% of 310,000 active;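 active means calcium-response B-score plate-corrected more than 3 library SD below zero, starting fluorescence within 5 deviations, no agonist response on first addition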;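 further: peak minus trough fluorescence over baseline after final BAM8-22 challenge near maximal dose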
# A number is an active result; 0 = inactive; - = no result given. Hits are enriched below; roughly 3.5% of the tested compounds scored in any of these assays.
SMILES,MrgX1 ag,MrgX1 PAM,RGS4 act,RGS4 inh,MrgX1 antagonist
CCOC(=O)c1ccc(NC(=S)N2CCC(O)CC2)cc1,0,0,0,0,0
CCC1CCCCN1CCCNC(=O)CSc1nc2nc(C)c(Cc3ccccc3Cl)c(C)n2n1 (stereo not given),0,0,-7,0,0
Cc1ccc(N=C2SC(C(=O)Nc3ccc(OC(F)(F)F)cc3)C(N)=C2C(=O)Nc2c(C)cc(C)cc2C)cc1 (stereo not given),0,10,-,-,0
CCc1ccc(NC(=S)NC2CC3CCCC(C2)N3Cc2ccccc2)cc1 (stereo not given),0,0,-8.7,0,0
CCCCCc1c2c(cc(O)c1C(=O)O)OC(=O)c1c(cc(OC)cc1C(=O)CCCC)O2,0,0,-6.98,0,-7.89
O=C1N/C(=C\c2ccc(O)cc2)C(=O)c2ccccc21,40,0,0,0,0
O=c1oc2ccccc2cc1-c1nc2c(s1)CCc1ccccc1-2,0,0,0,0,-6.8
CCCCCn1nc(C)c(/C=N/NC(=O)c2ccoc2C)c1C,0,0,0,0,0
CC(=O)c1cc(NC(=O)c2ccc(Cl)cc2)c(=O)oc1/C=C/N(C)C,38,0,0,0,0
Cc1c(O)ccc2cc(S(=O)(=O)c3ccccc3)c(=O)oc12,0,0,-7.77,0,0
COc1cc(/C=C/C(=O)OC(C)C(=O)Nc2c(C)n(C)n(-c3ccccc3)c2=O)ccc1OCC#N (stereo not given),0,0,0,0,0
CC1(C)CC(=O)C/C(=N/NC(=O)COc2ccc(Cl)cc2Cl)C1,0,0,0,0,0
COc1ccc(OCc2n(CC(=O)OC3CC(C)CCC3C(C)C)c3ccccc3[n+]2C)cc1 (stereo not given),0,0,0,0,-14
CCN(CC)CCOc1c(Br)ccc2c1sc1nc3n(c(=O)c12)CCC3,0,0,0,0,0
CCCCCCCCCCCCN1[C@@H](CC(=O)OC)c2cc(C(F)(F)F)ccc2S1(=O)=O,0,0,0,0,-5.8
O=C(Cn1c(CO)nc2ccccc21)NC1CCCCCC1,0,0,0,0,-10
CC(C)CN(C(=O)c1nn(C)c(=O)c2ccccc12)c1nc2ccccc2s1,0,7,0,0,0
Cc1ccc(N2C(=S)SC3CS(=O)(=O)CC32)cc1 (stereo not given),0,0,0,0,-5.5
CCOc1ccc(N=C2C(=O)N(CN3CCOCC3)c3ccccc32)cc1,33,0,0,0,0
CCCn1nnnc1SCC(=O)NCc1ccccc1,0,0,0,0,0
CCCCCCc1cc2cc(C(N)=O)c(=N)oc2cc1O,0,0,-8.1,0,0
CCC1CN(C(=O)N2CCC(C(=O)NCc3ccco3)CC2)c2ccccc2O1 (stereo not given),0,0,0,0,0
Cc1ccc(-n2c3nc(=O)[nH]c(=O)c-3cc3cc([N+](=O)[O-])ccc32)cc1,53,0,0,0,0
CCCOC1CCCN(C(=O)c2ccc(OC)c(OC3CCN(C(C)C)CC3)c2)C1 (stereo not given),0,0,0,0,0
CC(C)CC(=O)NC(=S)Nc1nc(-c2cccc3ccccc23)cs1,0,0,-7.1,0,0
SMILES,MrgX1 ag,MrgX1 PAM,RGS4 act,RGS4 inh,MrgX1 antagonist
CC(C)c1ccc(OCCCCN2CCCCC2)cc1,0,0,0,0,0
CC(c1ccon1)N(C)Cc1cn(C)nc1-c1cccc(Cl)c1 (stereo not given),0,0,0,0,0
C=CCSc1nnc(C)c(/C=C/Nc2ccc(Cl)cc2)n1,0,0,-7.5,0,0
COC(=O)C1CN(C(=O)COc2ccc(C)cc2)c2ccccc2O1 (stereo not given),0,0,0,0,0
O=C(NC1CCCCCC1)c1cc(=O)[nH]c2ccc(S(=O)(=O)N3CCOCC3)cc12,0,0,0,0,0
CCOc1ccc2[nH]c(=O)c(CN(Cc3nnnn3Cc3ccco3)C3CCCCC3)cc2c1,27,0,0,0,0
O=C(O)c1ccc(Cl)c(S(=O)(=O)N2CCCC2)c1,0,0,0,0,0
COc1cc2c(cc1NC(=S)Nc1cccc3ccccc13)oc1ccccc12,0,0,0,0,0
CC1(C)N=C(SCC(=O)Nc2ccc(Cl)cc2)C(c2ccc(Cl)cc2)=N1,0,0,-8,0,0
Cc1ccc2nc(SCC(=O)Nc3nonc3C)[nH]c2c1,0,0,0,0,0
COc1ccc(C(CCNCc2ccc(OC(C)C)cc2)C(C)C)cc1 (stereo not given),0,0,0,0,-5.4
CCCNC(=O)Cn1c(=O)/c(=C\c2ccc(-c3cccc([N+](=O)[O-])c3)o2)s/c1=C\C(=O)C(C)(C)C,0,0,0,0,-6.8
O=C(CCl)c1cc2c3c(c1)CC(=O)N3CCC2,27,0,0,17,0
Cc1ccccc1OCCC(=O)OCC(=O)NC(=O)c1ccccc1,0,0,0,0,0
C=CS(=O)(=O)c1ccc(Oc2ccc(S(=O)(=O)C=C)cc2)cc1,31,0,0,21,0
Cc1cc(O)c(-c2cc(C(=O)Nc3ccc(S(=O)(=O)N4CCOCC4)cc3)[nH]n2)cc1C,0,0,0,0,0
C=CCNC(=O)CC(=O)N/N=C/c1cccc(C)c1,0,0,0,0,-4.6
CCCc1cc(O)c2c(C)cc(=O)oc2c1,31,0,0,0,0
Cc1c(C)c(C)c(CO/N=C/c2cccs2)c(C)c1C,0,8.2,0,0,0
O=C(NNc1ccccc1)Nc1ccccc1F,0,0,0,0,0
COn1c(SC(C)C)nc2ccccc2c1=O,0,9.2,0,0,0
COc1ccc(Oc2nc(Oc3ccc(OC)cc3)nc(Oc3ccc(OC)cc3)n2)cc1,0,0,0,0,-6.5
CC1(C)CC(=O)C2=C(C1)OC1=C(C(=O)CC(C)(C)C1)C2c1cc([N+](=O)[O-])cc([N+](=O)[O-])c1O,0,0,0,0,0
CCn1cc(C(=O)N[C@@H](CCSC)C(=O)NCCCn2ccnc2)c(=O)c2cc3c(cc21)OCO3,0,0,0,0,0
COC(=O)c1ccc(-n2ccnc2)cc1,0,0,0,0,0
Cc1ccccc1NC(=O)C(C)OC(=O)CNS(=O)(=O)c1ccc(C#N)cc1 (stereo not given),0,0,0,0,0
CCN(CC)C(CNC(=O)c1cc(=O)[nH]c2ccccc12)c1ccccc1Cl (stereo not given),0,0,-7.5,0,0
CC(C[N+](C)(C)C)OC(=O)C1(c2ccccc2)CCCC1 (stereo not given),0,0,-10.1,0,0

# Screening data (PubChem BioAssay)
